# Active and inactive are the calls of the source. The rule behind the calls is not given here.
# Key:
# Melan-a [1] = assay: Cytotoxicity against mouse Melan-a cells assessed as effect on cell viability at <2 uM after 24 to 72 hrs by trypan blue exclusion assay; format: cell-based
# Melan-a [2] = assay: Inhibition of melanogenesis in mouse Melan-a cells assessed as effect on whitening property at 40 uM after 48 hrs; format: functional, cell-based
# Summary of the method: (§1)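 Melan-a murine melanocytes in RPMI 1640 with 10% FBS, penicillin/streptomycin and 200 nM PMA at 37 °C and 5% CO2. Seeded at 60,000 cells/well in 6-well plates and treated 48 h with 1–40 µM from 1000X DMSO stock (final 0.1% DMSO) or DMSO alone. For line 1, cells were pretreated 1 h with 1 µM ICI 182780. Melanin is read as A405, % of control.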
# Melan-a [3] = assay: Induction of melanogenesis in mouse Melan-a cells assessed as effect on tanning property at 40 uM after 48 hrs; format: functional, cell-based
# Melan-a [4] = assay: Induction of melanogenesis in mouse Melan-a cells assessed as increase in melanin content at 10 to 40 uM after 48 hrs; format: functional, cell-based; summary of the method: as §1
# Melan-a [5] = assay: Increase in tyrosinase mRNA expression in mouse Melan-a cells at 40 uM after 24 hrs by SYBR green dye based qRT-PCR analysis; format: functional, cell-based
# Summary of the method: (§2)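 Real-time PCR on Melan-a cells given 40 µM for 24 h. Total RNA was isolated with TRIzol, and Ct values of tyrosinase, TRP-1, TRP-2 and MITF were normalized to cyclophilin A1. Mean of three independent experiments in duplicate.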
# Melan-a [6] = assay: Induction of melanogenesis in mouse Melan-a cells assessed as increase in melanin content at 40 uM; format: functional, cell-based
# Melan-a [7] = assay: Increase in Rab27a expression in mouse Melan-a cells at 40 uM after 48 hrs by Western blot analysis
# Melan-a [8] = assay: Cytotoxicity against mouse Melan-a cells assessed as effect on cell viability at 40 uM after 24 to 72 hrs by trypan blue exclusion assay; format: cell-based
# Summary of the method: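 Melan-a cells seeded at 60,000/well in 6-well plates and treated at 40 µM (0.1% DMSO) for the indicated times. Cells were trypsinized, pelleted at 4 °C, stained with 0.25% trypan blue in PBS and counted in a Malassez chamber. Viability % = [1 − (blue/total cells)] × 100. Mean ± SEM of three independent experiments in duplicate.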
# [9] = target: Estrogen receptor beta (Mus musculus) (UniProt O08537); assay: Agonist activity at ERbeta in mouse Melan-a cells assessed as increase in melanin content at 40 uM measured after 48 hrs in presence of ER antagonist ICI 182780; format: cell-based; summary of the method: as §1
# Melan-a [10] = assay: Increase in TRP1 expression in mouse Melan-a cells at 40 uM after 48 hrs by Western blot analysis
# [11] = target: Estrogen receptor beta (Mus musculus) (UniProt O08537); assay: Binding affinity to ERbeta in mouse Melan-a cells; format: cell-based
# Melan-a [12] = assay: Increase in tyrosinase expression in mouse Melan-a cells at 40 uM after 48 hrs by Western blot analysis
# Melan-a [13] = assay: Increase in MITF mRNA expression in mouse Melan-a cells at 40 uM after 24 hrs by SYBR green dye based qRT-PCR analysis; format: functional, cell-based; summary of the method: as §2
# Melan-a [14] = assay: Induction of melanogenesis in mouse Melan-a cells assessed as effect on pigmentation at 40 uM after 72 hrs by photography; format: functional, cell-based
# Summary of the method: (§3)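 Melan-a cells treated with 40 µM or solvent vehicle for 3 days, then photographed to record pigmentation.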
# [15] = Photostability of the compound assessed as compound degradation under sunlight exposed for 6 days in EtOH solution measured in presence of UV-A filter Uvinul A by TLC method; format: physicochemical; details: 144 h
# Melan-a [16] = assay: Increase in TRP2 mRNA expression in mouse Melan-a cells at 40 uM after 24 hrs by SYBR green dye based qRT-PCR analysis; format: functional, cell-based; summary of the method: as §2
# Melan-a [17] = assay: Induction of melanogenesis in mouse Melan-a cells assessed as increase in melanin content at 40 uM after 72 hrs relative to control; format: functional
# Summary of the method: (§4)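 Melan-a cells in PMA-containing RPMI/10% FBS, treated 3 days at 40 µM (0.1% DMSO final) against DMSO-treated controls. Pellets were washed in PBS and extracted with water/EtOH–ether (1/1). Melanin was solubilized in 1 M NaOH/DMSO 90/10 at 80 °C for 1 h, read as A405 and expressed as % of control. Mean ± SEM, t test.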
# Melan-a [18] = assay: Increase in MITF expression in mouse Melan-a cells at 40 uM after 48 hrs by Western blot analysis
# Melan-a [19] = assay: Increase in TRP2 expression in mouse Melan-a cells at 40 uM after 48 hrs by Western blot analysis
# Melan-a [20] = assay: Increase in TRP1 mRNA expression in mouse Melan-a cells at 40 uM after 24 hrs by SYBR green dye based qRT-PCR analysis; format: functional, cell-based; summary of the method: as §2
# [21] = Photostability of the compound assessed as compound degradation under sunlight exposed for 6 days in EtOH solution measured by TLC method; format: physicochemical; details: 144 h
# Melan-a [22] = assay: Induction of melanogenesis in mouse Melan-a cells assessed as pro-pigmentation at 40 uM after 48 hrs relative to control; format: functional; summary of the method: as §1
# Melan-a [23] = assay: Effect on TRP2 expression in mouse Melan-a cells at 40 uM after 48 hrs by western blot analysis (reference value: 1)
# Melan-a [24] = assay: Inhibition of melanogenesis in mouse Melan-a cells assessed as reduction in melanin content at 40 uM; format: functional, cell-based
# Melan-a [25] = assay: Decrease in tyrosinase mRNA expression in mouse Melan-a cells at 40 uM after 24 hrs by SYBR green dye based qRT-PCR analysis relative to control; format: functional; summary of the method: as §2
# Melan-a [26] = assay: Antimelanogenic activity in mouse Melan-a cells assessed as inhibition of UV irradiation-stimulated melanin synthesis at 40 uM measured after 48 hrs
# Melan-a [27] = assay: Inhibition of melanogenesis in mouse Melan-a cells assessed as effect on whitening property measured after 48 hrs; format: functional, cell-based; summary of the method: as §1
# Melan-a [28] = assay: Effect on tyrosinase expression in mouse Melan-a cells at 40 uM after 48 hrs by western blot analysis (reference value: 1)
# Melan-a [29] = assay: Inhibition of melanogenesis in mouse Melan-a cells assessed as effect on pigmentation at 40 uM after 72 hrs by photography; format: functional, cell-based; summary of the method: as §3
# Melan-a [30] = assay: Inhibition of melanogenesis in mouse Melan-a cells assessed as reduction in melanin content at 40 uM after 72 hrs relative to control; format: functional; summary of the method: as §4
# Melan-a [31] = assay: Effect on Rab27a expression in mouse Melan-a cells at 40 uM after 48 hrs by western blot analysis (reference value: 1)
# Melan-a [32] = assay: Antimelanogenic activity in mouse Melan-a cells assessed as inhibition of alpha-MSH-stimulated melanin synthesis at 40 uM measured after 48 hrs
# Melan-a [33] = assay: Decrease in TRP2 mRNA expression in mouse Melan-a cells at 40 uM after 24 hrs by SYBR green dye based qRT-PCR analysis relative to control; format: functional; summary of the method: as §2
# Melan-a [34] = assay: Decrease in TRP1 mRNA expression in mouse Melan-a cells at 40 uM after 24 hrs by SYBR green dye based qRT-PCR analysis relative to control; format: functional; summary of the method: as §2
# Melan-a [35] = assay: Effect on MITF expression in mouse Melan-a cells at 40 uM after 48 hrs by western blot analysis (reference value: 1)
# Melan-a [36] = assay: Effect on TRP1 expression in mouse Melan-a cells at 40 uM after 48 hrs by western blot analysis (reference value: 1)
# Melan-a [37] = assay: Decrease in MITF mRNA expression in mouse Melan-a cells at 40 uM after 24 hrs by SYBR green dye based qRT-PCR analysis relative to control; format: functional; summary of the method: as §2
# Estrogen receptor beta (Mus musculus), sequence (O08537 whole entry): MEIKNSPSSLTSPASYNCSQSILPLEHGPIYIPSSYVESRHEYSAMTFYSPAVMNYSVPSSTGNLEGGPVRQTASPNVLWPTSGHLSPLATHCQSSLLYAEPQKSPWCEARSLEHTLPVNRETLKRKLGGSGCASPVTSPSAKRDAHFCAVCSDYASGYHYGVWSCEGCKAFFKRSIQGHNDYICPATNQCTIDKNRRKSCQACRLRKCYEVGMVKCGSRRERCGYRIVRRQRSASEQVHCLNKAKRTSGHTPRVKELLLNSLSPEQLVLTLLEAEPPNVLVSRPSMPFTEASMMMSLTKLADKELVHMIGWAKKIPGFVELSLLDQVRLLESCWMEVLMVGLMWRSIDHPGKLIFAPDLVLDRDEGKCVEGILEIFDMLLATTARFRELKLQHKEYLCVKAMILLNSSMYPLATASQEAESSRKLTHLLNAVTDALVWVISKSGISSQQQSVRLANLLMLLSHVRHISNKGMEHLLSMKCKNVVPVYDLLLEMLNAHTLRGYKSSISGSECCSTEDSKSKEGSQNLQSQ
smiles,measurement,setting,value
CC(C)=CCC/C(C)=C/COc1c2occc2cc2ccc(=O)oc12,Activity,Melan-a [1],Toxic
COc1c(OC/C=C(\C)CCC=C(C)C)ccc2ccc(=O)oc12,inhibition,Melan-a [2],inactive
same,Activity,Melan-a [3],inactive
COc1c(OCC=C(C)C)ccc2ccc(=O)oc12,inhibition,Melan-a [2],inactive
same,Activity,Melan-a [3],inactive
COc1cc(OC/C=C(\C)CCC=C(C)C)c2ccc(=O)oc2c1,inhibition,Melan-a [2],inactive
same,Activity,Melan-a [3],inactive
COc1cc2ccc(=O)oc2cc1OC/C=C(\C)CCC=C(C)C,inhibition,Melan-a [2],inactive
same,Activity,Melan-a [3],inactive
CC(C)=CCOc1ccc2ccc(=O)oc2c1 [7-PRENYLOXYCOUMARIN],Activity,Melan-a [4],Active
same,Activity,Melan-a [5],Active
same,Activity,Melan-a [6],Dose-dependent effect
same,Activity,Melan-a [7],Active
same,Activity,Melan-a [8],Non-Toxic
same,Activity,[9],Active
same,Activity,Melan-a [10],Active
same,Activity,[11],Active
same,Activity,Melan-a [12],Active
same,Activity,Melan-a [13],Active
same,Activity,Melan-a [14],Active
same,Stability,[15],Stable
same,Activity,Melan-a [16],Active
same,fold change (FC),Melan-a [17],6
same,Activity,Melan-a [18],Active
same,Activity,Melan-a [19],Active
same,Activity,Melan-a [20],Active
same,Stability,[21],Unstable
CC(C)=CCC/C(C)=C/COc1ccc2ccc(=O)oc2c1 [AURAPTENE],Activity,Melan-a [6],Dose-dependent effect
same,Activity,Melan-a [8],Non-Toxic
same,fold change (FC),Melan-a [22],1.3
same,Activity,[11],Active
same,Activity,Melan-a [14],Active
same,Stability,[15],Stable
same,fold change (FC),Melan-a [17],2
same,Stability,[21],Unstable
CC(C)=CCC/C(C)=C/COc1c2ccoc2cc2oc(=O)ccc12 [BERGAMOTTIN],Activity,Melan-a [1],Toxic
CC(C)=CCOc1c2ccoc2cc2oc(=O)ccc12 [ISOIMPERATORIN],Activity,Melan-a [1],Toxic
CC(C)=CCOc1c2occc2cc2ccc(=O)oc12 [PENTOSALEN],Activity,Melan-a [1],Toxic
same,inhibition,Melan-a [2],inactive
same,Activity,Melan-a [3],inactive
O=c1ccc2ccc(O)cc2o1 [UMBELLIFERONE],inhibition,Melan-a [2],inactive
same,Activity,Melan-a [8],Non-Toxic
same,Activity,Melan-a [3],inactive
CC(C)=CCC/C(C)=C/CC/C(C)=C/COc1ccc2ccc(=O)oc2c1 [UMBELLIPRENIN],fold change (FC),Melan-a [23],0.3
same,inhibition,Melan-a [24],Dose-dependent effect
same,fold change (FC),Melan-a [25],>2
same,inhibition,Melan-a [26],Active
same,inhibition,Melan-a [27],Dose-dependent effect
same,Activity,Melan-a [8],Non-Toxic
same,fold change (FC),Melan-a [28],1.6
same,Activity,[11],Active
same,inhibition,Melan-a [29],Active
same,inhibition at 40 µM,Melan-a [30],> 70%
same,fold change (FC),Melan-a [31],0.3
same,inhibition,Melan-a [32],Active
same,fold change (FC),Melan-a [33],>2
same,fold change (FC),Melan-a [34],>2
same,fold change (FC),Melan-a [35],0.5
same,fold change (FC),Melan-a [36],0.1
same,fold change (FC),Melan-a [37],>2

# — ChEMBL document CHEMBL4152246, “Natural oxyprenylated coumarins are modulators of melanogenesis” (Eur J Med Chem, 2018)
